The values below come from ChEMBL document CHEMBL4627266, “Design and biological evaluation of a novel type of potential multi-targeting antimicrobial sulfanilamide hybrids in combination of pyrimidine and azoles” (Bioorg Med Chem Lett, 2020).

Assay [1] concerns Staphylococcus aureus. Nature of the assay: Antibacterial activity against Staphylococcus aureus ATCC 25923 by two fold serial microbroth dilution method. It is filed as functional. The gist of the method: (§1)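 Two-fold serial dilution in microdilution plates (micro broth dilution) following CLSI. Panel includes clinical drug-resistant isolates and ATCC reference strains. Clinical drugs were run as positive controls.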
In general terms: Broth dilution looks for growth in wells or tubes with falling amounts of substance.

Assay [2] relates to Escherichia coli. Briefly: Antibacterial activity against Escherichia coli ATCC 25922 by two fold serial microbroth dilution method. It is filed as functional. In a few lines:
as §1

For assay [3], the system named is Enterococcus faecalis. Briefly: Antibacterial activity against Enterococcus faecalis by two fold serial microbroth dilution method. Format: functional. The gist of the method: as §1
In assay [4] the test system is Pseudomonas aeruginosa. Briefly: Antibacterial activity against Pseudomonas aeruginosa ATCC 27853 by two fold serial microbroth dilution method. Format: functional. The gist of the method:
as §1

In assay [5] the test system is Klebsiella pneumoniae. Briefly: Antibacterial activity against Klebsiella pneumoniae by two fold serial microbroth dilution method. It is filed as functional. The gist of the method:
as §1

The subject of assay [6] is Staphylococcus aureus. Briefly: Antibacterial activity against methicillin-resistant Staphylococcus aureus by two fold serial microbroth dilution method. It is filed as functional. In a few lines: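 Two-fold serial microbroth dilution in microdilution plates, run per CLSI, with clinical antibacterial drugs as positive controls. The MRSA strain was a drug-resistant clinical isolate from infected patients. MIC (μg/mL) was read as the lowest concentration giving complete inhibition of visible bacterial growth.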

Assay [7] has as its system Pseudomonas aeruginosa. Briefly: Antibacterial activity against Pseudomonas aeruginosa by two fold serial microbroth dilution method. Format: functional. In a few lines: as §1
Assay [8] has as its system Staphylococcus aureus. Nature of the assay: Antibacterial activity against Staphylococcus aureus by two fold serial microbroth dilution method. It is filed as functional. The gist of the method:
as §1

Assay [9] has as its system Acinetobacter baumannii. Nature of the assay: Antibacterial activity against Acinetobacter baumannii by two fold serial microbroth dilution method. Format: functional. In a few lines: as §1
Assay [10] has as its system Staphylococcus aureus. Nature of the assay: Antibacterial activity against Staphylococcus aureus ATCC 29213 by two fold serial microbroth dilution method. Format: functional. The gist of the method: as §1
For assay [11], the system named is Escherichia coli. Nature of the assay: Antibacterial activity against Escherichia coli by two fold serial microbroth dilution method. Format: functional. The gist of the method:
as §1

The subject of assay [12] is Aspergillus fumigatus. Nature of the assay: Antifungal activity against Aspergillus fumigatus by two fold serial microbroth dilution method. It is filed as functional. The gist of the method:
(§2)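 Antifungal MIC by two-fold serial dilution following CLSI, with a clinical drug as positive control. Panel includes clinical drug-resistant fungal isolates.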

For assay [13], the system named is Candida tropicalis. Nature of the assay: Antifungal activity against Candida tropicalis by two fold serial microbroth dilution method. It is filed as functional. In a few lines: as §2
In assay [14] the test system is Candida albicans. Nature of the assay: Antifungal activity against Candida albicans by two fold serial microbroth dilution method. Format: functional. In a few lines:
as §2

The test system of assay [15] is Enterococcus faecalis. Briefly: Antibacterial activity against Enterococcus faecalis measured after 16 passages by microbroth dilution method. Format: functional, organism-based.

Each structure is given as a SMILES string. ≈ marks a conversion by molar mass, not a printed value. Calls of active or inactive are those of the source.

As for `Cc1ncc([N+](=O)[O-])n1-c1ccnc(NS(=O)(=O)c2ccc(N)cc2)n1`, the MIC (as a rule, the smallest concentration in the dilution series that meets the test's criterion for growth inhibition) in assay [1] is 128 µg/mL (≈ 341 µM); in [2], 256 µg/mL (≈ 682 µM); in [3], 128 µg/mL (≈ 341 µM); in assay [4], 128 µg/mL (≈ 341 µM); in [5] it was 64 µg/mL (≈ 170 µM); in assay [6], 64 µg/mL (≈ 170 µM). Besides, the minimal inhibitory concentration (MIC) in assay [7] was 256 µg/mL (≈ 682 µM); in assay [8] it was 128 µg/mL (≈ 341 µM); in assay [9], 64 µg/mL (≈ 170 µM); in assay [10], 128 µg/mL (≈ 341 µM); in assay [11] it was 128 µg/mL (≈ 341 µM).
With `Nc1ccc(S(=O)(=O)Nc2nccc(-n3ccc4cc(Br)ccc43)n2)cc1`, the MIC in assay [1] was 2 µg/mL (≈ 4.5 µM); in assay [2], 2 µg/mL (≈ 4.5 µM); in [12] it was 2 to 8 µg/mL (≈ 4.5 to 18 µM); in assay [3] it was 4 µg/mL (≈ 9 µM); in [4], 4 µg/mL (≈ 9 µM); in [5] it was 32 µg/mL (≈ 72 µM). Further, the MIC in [6] was 4 µg/mL (≈ 9 µM); in assay [7], 4 µg/mL (≈ 9 µM); in assay [8] it was 64 µg/mL (≈ 144 µM); in assay [9], 128 µg/mL (≈ 288 µM); in assay [13] it was 2 to 8 µg/mL (≈ 4.5 to 18 µM); in assay [10], 16 µg/mL (≈ 36 µM). The minimal inhibitory concentration (MIC) in assay [11] is 4 µg/mL (≈ 9 µM); in [14], 2 to 8 µg/mL (≈ 4.5 to 18 µM).
On to `Cc1ccc2c(ccn2-c2ccnc(NS(=O)(=O)c3ccc(N)cc3)n2)c1`, for which the MIC in assay [1] was 4 µg/mL (≈ 10.5 µM); in [2], 32 µg/mL (≈ 84.3 µM); in assay [12], 2 to 8 µg/mL (≈ 5.27 to 21.1 µM); in assay [3], 8 µg/mL (≈ 21.1 µM); in [4] it was 4 µg/mL (≈ 10.5 µM); in assay [5] it was 8 µg/mL (≈ 21.1 µM). The MIC was 4 µg/mL (≈ 10.5 µM) in [6]; 4 µg/mL (≈ 10.5 µM) in [7]; 16 µg/mL (≈ 42.2 µM) in assay [8]; 64 µg/mL (≈ 169 µM) in assay [9]; 2 to 8 µg/mL (≈ 5.27 to 21.1 µM) in assay [13]; 16 µg/mL (≈ 42.2 µM) in [10]. Also, the values for the MIC in [11] and in [14] were 8 µg/mL (≈ 21.1 µM) and 2 to 8 µg/mL (≈ 5.27 to 21.1 µM), respectively.
As for `CCn1cc(C(=O)O)c(=O)c2cc(F)c(N3CCNCC3)cc21` [NORFLOXACIN], the MIC in assay [1] is 1 µg/mL (≈ 3.13 µM); in [2] it was 8 µg/mL (≈ 25.1 µM); in assay [3], 4 µg/mL (≈ 12.5 µM); in assay [4], 0.5 µg/mL (≈ 1.57 µM); in assay [5], 4 µg/mL (≈ 12.5 µM); in [6], 8 µg/mL (≈ 25.1 µM). Moreover, the MIC in assay [7] was 2 µg/mL (≈ 6.26 µM); in assay [8], 0.5 µg/mL (≈ 1.57 µM); in assay [9], 8 µg/mL (≈ 25.1 µM); in [10], 2 µg/mL (≈ 6.26 µM); in [11] it was 16 µg/mL (≈ 50.1 µM). For the same compound, the result in assay [15] was inactive.
Consider `CCc1nccn1-c1ccnc(NS(=O)(=O)c2ccc(N)cc2)n1`, for which the MIC in [1] was 128 µg/mL (≈ 372 µM); in assay [2], 512 µg/mL (≈ 1490 µM); in [3] it was 64 µg/mL (≈ 186 µM); in assay [4], 128 µg/mL (≈ 372 µM); in [5], 64 µg/mL (≈ 186 µM); in assay [6] it was 128 µg/mL (≈ 372 µM). The MIC in assay [7] was 128 µg/mL (≈ 372 µM); in assay [8], 128 µg/mL (≈ 372 µM); in assay [9] it was 64 µg/mL (≈ 186 µM); in [10] it was 64 µg/mL (≈ 186 µM); in [11], 128 µg/mL (≈ 372 µM).
`Cc1cc2ncn(-c3ccnc(NS(=O)(=O)c4ccc(N)cc4)n3)c2cc1C`: the minimal inhibitory concentration (MIC) turned out to be 256 µg/mL (≈ 649 µM) in [1]; 512 µg/mL (≈ 1300 µM) in [2]; 256 µg/mL (≈ 649 µM) in assay [3]; 128 µg/mL (≈ 324 µM) in assay [4]; 256 µg/mL (≈ 649 µM) in [5]; 64 µg/mL (≈ 162 µM) in assay [6]. The minimal inhibitory concentration (MIC) in [7] turned out to be 256 µg/mL (≈ 649 µM); in assay [8] it was 256 µg/mL (≈ 649 µM); in assay [9] it was 128 µg/mL (≈ 324 µM); in assay [10], 128 µg/mL (≈ 324 µM); in assay [11], 256 µg/mL (≈ 649 µM).
Turning to `CC(C)c1nccn1-c1ccnc(NS(=O)(=O)c2ccc(N)cc2)n1`, the MIC in [1] amounted to 256 µg/mL (≈ 714 µM); in assay [2], 128 µg/mL (≈ 357 µM); in [3], 128 µg/mL (≈ 357 µM); in assay [4], 32 µg/mL (≈ 89.3 µM); in assay [5] it was 256 µg/mL (≈ 714 µM); in assay [6], 32 µg/mL (≈ 89.3 µM). Besides, the minimum inhibitory concentration (MIC) in [7] turned out to be 128 µg/mL (≈ 357 µM); in assay [8], 256 µg/mL (≈ 714 µM); in assay [9], 64 µg/mL (≈ 179 µM); in assay [10], 32 µg/mL (≈ 89.3 µM); in assay [11], 64 µg/mL (≈ 179 µM).
